Data set [1] can be described thus: Inhibition of PDE4.
The nature of data set [2]: Inhibition of PDE4 at 10 uM.
In data set [3] the test system is THP-1. As to the kind of experiment: Antiinflammatory activity in human THP1 cells assessed as inhibition of IFN-gamma release. Type of data set: functional, cell-based.
The subject of data set [4] is THP-1. As to the kind of experiment: Antiinflammatory activity in human THP1 cells assessed as inhibition of IL5 release. Type of data set: functional, cell-based.
Data set [5] concerns THP-1. In words: Antiinflammatory activity in human THP1 cells assessed as inhibition of TNFalpha release. Type of data set: functional, cell-based.
In data set [6] the test system is THP-1. In words: Antiinflammatory activity in human THP1 cells assessed as inhibition of IL2 release. Type of data set: functional, cell-based.
In data set [7] the test system is THP-1. As to the kind of experiment: Antiinflammatory activity in human THP1 cells assessed as inhibition of IL10 release. Type of data set: functional, cell-based.
Data set [8] can be described thus: Chemical stability in phosphate buffer of pH 7.4 assessed as formation of acid. Type of data set: physicochemical. The method, boiled down: (§1)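 Compounds at 5 µM final in female CD-1 mouse plasma (K2EDTA) or PBS pH 7.4, 37 °C with mild shaking for 1 h. A time-0 plate was held on ice. Reactions were quenched with internal standard in acetonitrile or methanol, then centrifuged, and the supernatant was analysed by LC/MS/MS for loss of ester and appearance of the corresponding acid. Triplicates, values are means.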

The test system of data set [9] is Plasma. As to the kind of experiment: Metabolic stability in CD1 mouse plasma assessed as change in formation of acid. Type of data set: ADME, cell-free. The method, boiled down: as §1
The test system of data set [10] is Plasma. In words: Metabolic stability in CD1 mouse plasma assessed as change in ester. Type of data set: ADME, cell-free. The method, boiled down: as §1
Data set [11] is described as follows: Chemical stability in phosphate buffer of pH 7.4 assessed as change in ester. Type of data set: physicochemical. To be noted: read-out: Activity. The method, boiled down:
as §1

The subject of data set [12] is Mus musculus. In words: Antiinflammatory activity in mouse assessed as inhibition of phorbol ester-induced ear edema at 1 mg/ear. Type of data set: functional.
For data set [13], the system named is Mus musculus. In words: Antiinflammatory activity in mouse assessed as inhibition of phorbol ester-induced ear edema at 3 mg/ear. Type of data set: functional.
A short description of data set [14]: AUC in CD1 mouse at 100 mg/kg, sc. Type of data set: ADME, organism-based. The arrangement: dose 100 mg/kg, route subcutaneous. To be noted: plasma. The method, boiled down: (§2)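 Non-fasted CD-1 mice (n = 3 per group) received a single 100 mg/kg dose sc or po as a suspension in 1% carboxymethylcellulose. Plasma ester and its acid metabolite were followed over 6 h. Parameters came from a non-compartmental model, with bioavailability referenced to iv set at 100%.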

In data set [15] the test system is Mus musculus. In words: Bioavailability in CD1 mouse at 25 mg/kg, iv. Type of data set: ADME, organism-based. To be noted: in vivo. A digest of the protocol:
(§3)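 A single 25 mg/kg iv dose in 1-methyl-2-pyrrolidone/propylene glycol/PEG-400 (10:40:50, v/v/v) was given to non-fasted CD-1 mice, n = 3. Plasma ester and acid were measured over 6 h. Non-compartmental analysis gave the PK parameters, and iv bioavailability was taken as 100%.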

Data set [16] can be described thus: Cmax in CD1 mouse at 100 mg/kg, sc. Type of data set: ADME, organism-based. The arrangement: dose 100 mg/kg, route subcutaneous. To be noted: in vivo. A digest of the protocol:
as §2

The nature of data set [17]: Tmax in CD1 mouse at 100 mg/kg, sc. Type of data set: ADME, organism-based. The arrangement: dose 100 mg/kg, route subcutaneous. Conditions: in vivo. The method, boiled down: as §2
A short description of data set [18]: Half life in CD1 mouse at 25 mg/kg, iv. The arrangement: dose 25 mg/kg, route intravenous. To be noted: in vivo. Type of data set: ADME, organism-based. The method, boiled down: as §3
Data set [19] can be described thus: AUC in CD1 mouse at 100 mg/kg, po. The arrangement: dose 100 mg/kg, route oral. Conditions: plasma. Type of data set: ADME, organism-based. A digest of the protocol:
as §2

Data set [20] in a line: Cmax in CD1 mouse at 100 mg/kg, po. On the set-up: dose 100 mg/kg, route oral. Type of data set: ADME, organism-based. Conditions: in vivo. The method, boiled down: as §2
Data set [21] can be described thus: Cmax in CD1 mouse at 25 mg/kg, iv. On the set-up: dose 25 mg/kg, route intravenous. Type of data set: ADME, organism-based. To be noted: in vivo. A digest of the protocol:
as §3

Data set [22] can be described thus: Oral bioavailability in CD1 mouse at 100 mg/kg. Type of data set: ADME, organism-based. To be noted: in vivo. A digest of the protocol:
as §2

Data set [23] can be described thus: Bioavailability in CD1 mouse at 100 mg/kg, sc. Type of data set: ADME, organism-based. To be noted: in vivo. The method, boiled down:
as §2

Data set [24] is described as follows: Tmax in CD1 mouse at 100 mg/kg, po. Type of data set: ADME, organism-based. On the set-up: dose 100 mg/kg, route oral. Conditions: in vivo. A digest of the protocol: as §2

Regarding `O=C(O)c1ccc(Oc2ccc3c(c2)COB3O)cc1`, in [1], it took 6420 nM to reach half-maximal inhibition (IC50).
For `O=C(O)c1ccc(Oc2ccc3c(c2)COB3O)nc1`, the inhibition – broadly, the share of the control response that was lost under treatment – in [2] came out at 5%. Besides, the IC50 in data set [3], in data set [4], in data set [5], in data set [6] and in data set [7] was greater than 10000 nM throughout.
In the case of `COC(=O)c1ccc(Oc2ccc3c(c2)COB3O)nc1`, the Activity in [8] is 0.4%; in data set [9], 31.6%; in [10], -42.4%. In addition, the percent change in ester in data set [11] is -9.8%. The IC50 (as a rule, the midpoint of a concentration-inhibition curve) in data set [1] stood at 84 nM.
As for `C[C@@H]1C[C@H]2[C@@H]3CCC4=CC(=O)C=C[C@]4(C)[C@@]3(F)[C@@H](O)C[C@]2(C)[C@@]1(O)C(=O)CO` [DEXAMETHASONE], in data set [12], the “inhibition (INH)” value came to 68%.
For the compound `CC(C)OC(=O)c1ccc(Oc2ccc3c(c2)COB3O)nc1`, the Activity in [8] is 1.4%; in data set [9] it was 36.4%; in [10], -60.5%. Further, the percent change in ester in [11] turned out to be 2.4%. This compound returned an IC50 in [1] of 113 nM.
Turning to `CC(C)OC(=O)c1ccc(Oc2ccc3c(c2)COB3O)cc1`, the Activity in data set [9] is listed as 27.6%; in data set [10], -58.9%. The percent change in ester in data set [11] is -10.6%. In addition, in data set [1], the IC50 turned out to be 130 nM.
In the case of `N#Cc1ccc(Oc2ccc3c(c2)COB3O)cc1` [CRISABOROLE], the IC50 in data set [1] turned out to be 490 nM.
On to `COc1ccc(C2CNC(=O)C2)cc1OC1CCCC1` (stereo not drawn) [ROLIPRAM], for which the results for the “inhibition (INH)” value in data set [13] and in data set [12] were 53% and 6%, respectively.
For the compound `N#Cc1ccc(Oc2ccc3c(c2)COB3O)nc1`, the IC50 in data set [1] was 180 nM.
With `COC(=O)c1ccc(Oc2ccc3c(c2)COB3O)cc1`, the Activity in data set [9] was 29.4%; in data set [10], -43.6%. The percent change in ester in data set [11] is -8.9%. In data set [1], this compound registered an IC50 of 287 nM.
Taken in the same sequence, the figures for `CCOC(=O)c1ccc(Oc2ccc3c(c2)COB3O)cc1` were 53.6%, -76.2%, -3.2% and 219 nM.
Consider `CCOC(=O)c1ccc(Oc2ccc3c(c2)COB3O)nc1`, for which the values for the AUC in data set [14] and in data set [19] were 14500 ng·h/mL and 1660 ng·h/mL, respectively. Besides, the IC50 is 100 nM in data set [3]; 200 nM in data set [4]; 200 nM in data set [5]; 100 nM in data set [6]; 47 nM in data set [1]; 460 nM in data set [7]. The F in data set [15] was determined as 100%. Further, the Cmax (commonly the maximum level reached in the sampled fluid or tissue) in data set [16] is 12700 ng/mL; in [20], 4390 ng/mL; in data set [21] it was 12500 ng/mL. In addition, the Tmax – broadly, the time at which the peak concentration occurs – in [17] was found to be 30 min; in data set [24], 15 min. For the same compound, in data set [18], the half-life (as a rule, the time in which the quantity being followed falls by half) is 61.8 min. The “inhibition (INH)” value in data set [12] was 59%. The bioavailability – broadly, the share of a dose that reaches the circulation, judged against a reference dose that is usually intravenous – in data set [22] is 10.8%; in data set [23], 97.8%. The Activity in data set [10] is recorded as -72.5%. Moreover, in data set [11], the percent change in ester is -2.4%.
`CCCOC(=O)c1ccc(Oc2ccc3c(c2)COB3O)nc1`: the Activity in data set [8] was 0.5%; in data set [9], 79.8%; in data set [10], -92.5%. Moreover, in [11], the percent change in ester was -13.6%. This compound had an IC50 in data set [1] of 130 nM.
`CCCOC(=O)c1ccc(Oc2ccc3c(c2)COB3O)cc1`: the Activity is listed as 58.8% in [9] and -94.9% in data set [10]. Also, the percent change in ester in [11] is -8.8%. In [1], this compound came in with an IC50 of 763 nM.
For the compound `CCCCOC(=O)c1ccc(Oc2ccc3c(c2)COB3O)nc1`, the values for the Activity in [8], in data set [9] and in data set [10] were 0.4%, 76.6% and -98%, respectively. Besides, the percent change in ester in [11] was -8.9%. The same compound registered an IC50 in data set [1] of 94.5 nM.

The values are drawn from ChEMBL document CHEMBL1156280, “Design and synthesis of boron-containing PDE4 inhibitors using soft-drug strategy for potential dermatologic anti-inflammatory application” (Bioorg Med Chem Lett, 2010).
